# KLK7 zymogen act: proKLK7 zymogen activators, primary screen, biochemical, fluorescence intensity. actives 0.9% (n = 370,000). Kallikrein-7 (Homo sapiens), P49862. activation, % at 7 µM. purified proKLK7, EDANS-DABCYL substrate fluorescence; 100% is mature enzyme control, 0% vehicle;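 active = activation above the mean of all tested compounds plus 3 SD, computed per campaign excluding outliers beyond control limits, cut at about 13% in these data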
# Runt-SMMHC FRET: inhibitors of RUNX1 Runt–CBFb-SMMHC binding, primary screen, biochemical, FRET, Cerulean-Runt, Venus-CBFb-SMMHC, uHTS. Runt-related transcription factor 1 (Homo sapiens) + Core-binding factor subunit beta …. Cerulean-Runt/Venus-CBFb-SMMHC FRET ratio 530/480, 1 h. inhibition, % at 20 µM. actives 0.74% (n = 220,000). AID 1434, 2008;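 active = mean inhibition across duplicate retests at 20 µM reaching about 50%, limit read from the data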;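 also: 0% = DMSO wells and 100% = wells with excess untagged CBFb-SMMHC; inhibitors lower the FRET ratio by blocking Runt binding to CBFb-SMMHC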
# RanGTP-Impb inh: inhibitors of RanGTP-importin-beta interaction, primary screen, biochemical, FRET, CFP-Ran, YFP-importin-beta, homogeneous; Ran GTPase (GTP-bound) - importin-beta complex; actives 1.1% (n = 300,000); inhibition, % (no concentration beside the values); cell-free CFP-Ran/YFP-importin-beta FRET ratio;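 active = more than half of the replicate wells show a fall in the fluorescence ratio signal beyond about 16%, limit read from the data, passing the limit was not always enough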;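 also: 0% = DMSO wells and 100% = Ran loaded with GDP instead of GTP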
# Runt-CBFb FRET: inhibitors of RUNX1 Runt–CBFb binding, primary screen, biochemical, FRET, Cerulean-Runt, Venus-CBFb, uHTS | Runt-related transcription factor 1 (Homo sapiens) + Core-binding factor subunit beta … | Cerulean-Runt/Venus-CBFb FRET ratio 530/480, 1 h | inhibition, % at 20 µM | actives 0.46% (n = 220,000) | AID 1496, 2009;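 active = inhibition over about 50% at 20 µM in the single-dose screen, limit read from the data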;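 also: 0% = DMSO wells and 100% = excess unlabeled CBFb competitor control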
#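 Measured by: fluorescence energy transfer, 422 nm excitation, 530/480 nm emission; Assay system: Cerulean-Runt domain; Medium: Tris pH 7.5 buffer with BSA; Measure: loss of energy transfer signal; Controls: 5 µM unlabeled CBFb as full-inhibition high control; Incubation: protein complex preformed 1 h, compound exposure 1 h, room temperature, dark.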
# AI-2 QS modul: Vibrio harveyi AI-2 quorum sensing modulators, primary screen, JMH597 strain, luminescence/OD600 ratio; AID 2094, 2009; activity change, % at 7.5 µM; Vibrio harveyi JMH597 AI-2 luminescence/OD600 ratio, 9 h; stronger effect = lower value; strain lacks LuxN and CqsS sensors; 0 = neutral-control median; actives 0.4% (n = 300,000); in the data active = activity change below about -75%, passing the limit was not always enough;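 also: luminescence divided by OD600 gain over 9 h not by final OD600 alone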
# Wee1 stabilizer: Wee1 degradation inhibitors, primary screen, cell-based, HeLa, Wee1K328M-luciferase, luminescence | Wee1-like protein kinase (Homo sapiens), P30291 | HeLa Luc-Wee1K328M stability; 100% = proteasome inhibitor MG132 effect | reporter increase, % at 5 µM | actives 1.2% (n = 220,000) | AID 1321, 2008;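 active = activation above the mean of all tested compounds plus 3 SD, set per screening run, cut at about 8.8% in these data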;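 also: cells exposed to compound for 20 h before luminescence read; 0% = DMSO alone and 100% = MG132 at 30 µM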
# Target sequence (P30291 whole entry K328M): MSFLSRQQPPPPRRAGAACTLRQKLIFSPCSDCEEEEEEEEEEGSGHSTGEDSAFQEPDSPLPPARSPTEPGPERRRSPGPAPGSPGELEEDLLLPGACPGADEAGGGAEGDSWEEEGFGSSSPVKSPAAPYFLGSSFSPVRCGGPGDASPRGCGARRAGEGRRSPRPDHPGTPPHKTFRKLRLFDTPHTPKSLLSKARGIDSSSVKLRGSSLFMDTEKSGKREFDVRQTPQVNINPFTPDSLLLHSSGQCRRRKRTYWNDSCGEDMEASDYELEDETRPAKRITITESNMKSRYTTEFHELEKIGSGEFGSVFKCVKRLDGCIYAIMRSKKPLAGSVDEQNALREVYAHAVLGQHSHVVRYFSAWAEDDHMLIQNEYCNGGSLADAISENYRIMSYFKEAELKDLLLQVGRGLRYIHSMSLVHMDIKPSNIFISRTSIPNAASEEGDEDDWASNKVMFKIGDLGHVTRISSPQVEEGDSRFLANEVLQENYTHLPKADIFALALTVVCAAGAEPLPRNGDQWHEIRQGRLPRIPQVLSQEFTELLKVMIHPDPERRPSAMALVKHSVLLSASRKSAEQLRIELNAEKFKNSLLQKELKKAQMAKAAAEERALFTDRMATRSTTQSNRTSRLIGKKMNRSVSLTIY
# An asterisk follows results filed as active; ? = inconclusive; / = not tested or not shown. Sampled rows, rich in hits. Any-hit rate of the full collection: about 2.9%.
SMILES,KLK7 zymogen act,Runt-SMMHC FRET,RanGTP-Impb inh,Runt-CBFb FRET,AI-2 QS modul,Wee1 stabilizer
CN1CCc2c(sc3c2C(=O)NC(c2cn(Cc4ccccc4)c4ccccc24)N3)C1 (configuration not stated),0,70*,60*,63*,30,-3
CCNC(=O)NC(=O)COC(=O)c1ccccc1SCC(=O)NC(=O)NCC,39*,18,10,5,42,-2
CN1CCC(=C2c3ccccc3C=Cc3ccccc32)CC1,0,4,-1,2,23,9.7*
Cc1ccc(C2C3=C(CCCC3=O)Nc3[nH]c(=S)[nH]c(=O)c32)cc1 (configuration not stated),2,60*,3,48,11,-1
COc1cc(NC(=O)COc2ccccc2[N+](=O)[O-])ccc1NC(=O)c1cccs1,1,0,3,-2,11,6
Cc1cccc(NC(=O)c2c(-c3ccccc3)noc2C)n1,0,3,0,4,26,1
CCn1nc(NC(=O)c2ccncc2)c2cc3cccc(C)c3nc21,0,16,?,7,11,-1
COc1ccc(CCn2c(=N)c(C(=O)NC3CCCC3)cc3c(=O)n4cccc(C)c4nc32)cc1,0,/,?,/,29,/
Cc1c(C(=O)N(C)C)sc(NC(=O)c2cccc([N+](=O)[O-])c2)c1C#N,0,-6,2,2,1,10*
Nc1nc2nccc(-c3ccccn3)n2n1,11,-2,-2,2,4,1
CN(C)S(=O)(=O)c1ccc(C(=O)OCC2CCCO2)cc1 (configuration not stated),0,/,6,/,-77*,/
Cc1ccc(Cn2c(=N)c(C(=O)NC3CCCCC3)cc3c(=O)n4ccccc4nc32)cc1,-1,/,161*,/,13,/
COc1cc(C(=O)NC(CCSC)C(=O)OCc2cc([N+](=O)[O-])cc3c2OCOC3)cc(OC)c1OC (configuration not stated),0,-1,8,-8,17,9.6*
CCCCOc1ccc(S(=O)(=O)NC(=O)NCc2ccc(OCCC)cc2)cc1,0,-3,-4,-9,2,-2
CC(C)N1CCc2c(sc(NC(=O)CCS(=O)(=O)c3ccccc3)c2C#N)C1,0,/,169*,/,10,/
O=C(NCc1ccccc1)[C@@H]1CCCN1C(=O)[C@H]1CCCN1C(=O)c1ccccc1F,0,/,/,/,/,/
O=C(O)c1ccc(NC(=S)NCc2ccccc2)cc1,0,/,2,/,9,/
Cc1cc(C(=O)OCC(=O)c2cccc([N+](=O)[O-])c2)c2ccccc2n1,0,0,-8,-1,-5,9.5*
CC(C)(C)c1ccc(C(=O)NCC(=O)N/N=C/c2cccs2)cc1,0,/,-3,/,-10,/
O=C(NNc1cc(N2CCOCC2)nc(N2CCOCC2)n1)c1ccc(Cl)cc1Cl,0,-5,76*,4,18,4
O=C1NC(c2ccco2)Nc2sc3c(c21)CCN(Cc1ccccc1)C3 (configuration not stated),2,59*,/,49,/,1
O=C(Nc1ccc2c(c1)OCO2)c1cncc(Br)c1,0,-4,4,-2,-8,21*
CN(C(=O)c1cccc(NC(=O)Cc2ccc(NC(=O)C3CCN(C(=O)C4CC4)CC3)cc2)c1)C1CCC1,0,/,/,/,/,/
Cc1ccc2c(c1)N(CC(=O)NCCC1=CCCCC1)C(=O)c1cccnc1O2,0,/,-1,/,5,/
C=CCN(CC=C)C(=O)c1c(OC)cccc1OC,0,2,1,0,45,-3
SMILES,KLK7 zymogen act,Runt-SMMHC FRET,RanGTP-Impb inh,Runt-CBFb FRET,AI-2 QS modul,Wee1 stabilizer
CCCCN1C2=C(C(=O)CC(C)(C)C2)C(c2ccccc2)C2=C1c1ccccc1C2=O (configuration not stated),0,-9,5,-3,40,7
COc1ccc(CCNC(=O)c2cc3c(=O)n4ccccc4nc3n(CCCN3CCOCC3)c2=N)cc1OC,-2,/,16*,/,31,/
O=C(Oc1cc2oc(=O)cc(-c3ccccc3)c2cc1Cl)C1CCCCC1,37*,-22,-4,6,0,4
O=C(NCc1ccco1)c1cccnc1Cl,1,0,5,-1,15,1
CCOC(=O)NN1C(=O)c2ccccc2NC12CCCC2,7,2,0,/,30,-1
Nc1[nH]c(C(=O)c2ccc(Br)cc2)c(-c2ccccc2Cl)c1C(=O)NCCc1c[nH]c2ccccc12,0,/,/,/,/,/
CN(C)/C=C/C(=O)c1cnc(-c2ccccc2)s1,1,-1,0,-2,11,10*
COCCNC(=O)C1CCCN(C(=O)c2oc3ccccc3c2C)CC1 (configuration not stated),3,/,/,/,/,/
COC(=O)[C@]12C[C@H](CC(=O)NCCCN3CCCC3=O)C(=O)N(Cc3ccc4c(c3)OCO4)C1=C[C@H](COCc1ccccc1)O[C@@H]2C,0,/,/,/,/,/
Cc1ccc(CNC(=O)CC2C(=O)Nc3c2c(=O)n(C)c(=O)n3Cc2ccccc2)cc1 (configuration not stated),-1,-1,7,-1,-9,1
COc1ccccc1N(CC(=O)NCCSc1ccccc1)S(C)(=O)=O,0,-2,1,0,3,-1
CCOC(=O)C1Nc2ccc(C(F)(F)F)cc2C2c3ccccc3CC12 (configuration not stated),21*,/,7,/,14,/
CC(OC(=O)Cn1[nH]c(=O)c2ccccc2c1=O)C(=O)Nc1ccc(F)cc1 (configuration not stated),0,/,-4,/,10,/
COCCCn1c(=NC(C)=O)c(C#N)cc2c(=O)n3cccc(C)c3nc21,8,82*,82*,57*,18,2
O=C(N/N=C/c1ccc(-c2cccc([N+](=O)[O-])c2)o1)c1ccc([N+](=O)[O-])cc1,0,-3,2,2,35,9.2*
CCN(CC)C(=S)Nc1cc(C(=O)OC)ccc1C(=O)OC,2,32,38*,20,6,2
CC12CCC(C(=O)NCc3ccccn3)(OC1=O)C2(C)C (configuration not stated),0,-2,-3,2,12,0
COc1ccc2nc3oc(C(=O)Nc4ccc(OC)c(OC)c4)cc3cc2c1,1,-27,-2,-10,10,8.9*
